The record followed here is publication PMC4956519 (Journal of chromatography. B, Analytical technologies in …, 2016).

The format of this series is in vivo, mice. The gist of the method:
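Adult male C57BL/6J mice (20–25 g), single i.v. injection 10 mg/kg in 10% Solutol in saline; 5 mice per time point killed at 2, 5, 15, 30, 60 min, cardiac blood centrifuged for plasma. Plasma precipitated with ice-cold acetonitrile containing internal standard, supernatant diluted with water; C8 reversed-phase LC-MS/MS, positive-ion MRM m/z 578.1→217.1/245.0; calibration 0.5–500 ng/mL; non-compartmental analysis.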

The mark [1] stands for this setting: male, C57BL/6J, mouse, plasma, iv, 10 mg/kg.

Broadly, the AUC(0-inf) is the area under the concentration-time curve extrapolated to infinity. Low readings indicate low exposure, high ones high exposure. For orientation: Cmax means the highest concentration seen after dosing. The term Vd denotes the apparent volume that relates the amount in the body to the concentration in plasma or blood. Lower therefore signals little distribution into tissue. One may read the clearance as the volume of plasma or blood freed of the substance per unit of time. One may read the half-life as the time needed for the level to fall by half in the phase considered. Read a high half-life as slow loss.

Where a SMILES comes first, the peptide text is derived from it. Some results are limits rather than exact numbers.

Regarding `O=C1N[C@H](Cc2c[nH]c3ccccc23)C(=O)N[C@@H](Cc2ccccc2)C(=O)N2CCC[C@@H]2C(=O)N[C@H]1Cc1ccccc1` [[D-Trp]CJ-15,208, cyclo[Phe-D-Pro-Phe-D-Trp]] (HELM PEPTIDE1{F.[dP].F.[dW]}$PEPTIDE1,PEPTIDE1,1:R1-4:R2$$$V2.0), under “10 mg/kg i.v. to mice, LC-MS/MS”, the “Time to almost complete elimination from plasma” value was ≤ 1 h. Also, the AUC0-t (male C57BL/6J mice, 10 mg/kg i.v., plasma, LC-MS/MS, non-compartmental analysis, 5 mice per time point) is 19124.7 ng·min/mL. Also, under setting [1], the AUC(0-inf) was 0.337 µg·h/mL, the C0 turned out to be 1.13 µg/mL, the Cmax was 1.02 µg/mL and the Vd came out at 10.1 L/kg. Under setting [1], this compound displayed a clearance of 29.6 L/h/kg and a half-life of 14.2 min. For the same compound, under “within 15 minutes after 10 mg/kg i.v. to mice, LC-MS/MS”, the “Decline of plasma concentration” value is on record as “over 50%”.
